From ChEMBL document CHEMBL1126571, “Isocyanines and pseudoisocyanines as a novel class of potent noradrenaline transport inhibitors: synthesis, detection, and biological activity” (J Med Chem, 1993)

What was measured:
[1] = system: CAKI-1; experiment: Tested for the inhibition of extraneuronal [3H]norepinephrine uptake in Caki-1 cells; type: functional, cell-based; settings: Homo sapiens, CAKI-1, 15 min
Outline: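 Human renal carcinoma Caki-1 monolayers expressing extraneuronal noradrenaline transport. Preincubated 20 min at 37 °C in HEPES buffer pH 7.4 with U-0521 and pargyline (10 μmol/L each) and ascorbate 1 mmol/L, then incubated 15 min at 37 °C with 100 nmol/L [3H]noradrenaline. Inhibitor present throughout. Cells rinsed ice-cold, read by scintillation. Specific uptake is the fraction sensitive to 100 μmol/L O-methylisoprenaline. IC50 from Hill fit, geometric mean with 95% confidence limits.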

[2] = Partition coefficient (logP); type: physicochemical; settings: octanol/water
Outline: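 Shake-flask octanol/water partition: compound diluted from ethanolic stock to 20 μmol/L in octanol-saturated sodium phosphate buffer (10 mmol/L, pH 7.4). Absorbance read before and after shaking 2 h at 21 °C with buffer-saturated 1-octanol (buffer:octanol volume ratio f), phases split by centrifugation. P = (Ao − Ax)/Ax × f. Read at 520 nm (pseudoisocyanines) or 565 nm (isocyanines); SEM, n = 4.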

[3] = system: PC-12; experiment: Tested for the inhibition of neuronal type of noradrenaline uptake in clonal PC12 cells; type: functional, cell-based; settings: Rattus norvegicus

Structure (SMILES) | IC50 [1] [nM] | logP [2] | IC50 [3] [nM]
CC[n+]1c(Cc2ccc3ccccc3[n+]2CC)ccc2ccccc21 | 12 | 0.65 | 3000
C[n+]1c(Cc2ccc3ccccc3[n+]2C)ccc2ccccc21 | 94 | 0.34 | –
CC(C)[n+]1ccc(/C=C2/C=Cc3ccccc3N2C)c2ccccc21 | 51 | 0.92 | –

The remaining compounds from weak to strong by IC50 [1], led by results:

IC50 [1] [nM] | logP [2] | IC50 [3] [nM] | Structure (SMILES)
100 | 0.81 | – | CN1C=C/C(=C/c2ccc3ccccc3[n+]2C)c2ccccc21
29 | 0.86 | – | CCN1/C(=C\c2cc[n+](CC)c3ccccc23)C=Cc2ccccc21
14 | 1.16 | – | CC(C)N1/C(=C\c2cc[n+](C(C)C)c3ccccc23)C=Cc2ccccc21 [DISPROCYNIUM24]
13 | 0.84 | – | CC[n+]1c(Cc2ccc3ccccc3[n+]2C(C)C)ccc2ccccc21
